Values after ≈ are worked out from the molar mass of the structure shown.
Experiments:
[1] = target: Sodium- and chloride-dependent GABA transporter 3 (Homo sapiens, UniProt P48066, S468Y); test: Inhibition of human GAT3 S468Y mutant expresses in tsA201 cells assessed as reduction in [3H]GABA uptake after 3 mins by scintillation counting method; type: cell-based
Procedure, shortened: (§1)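 Site-directed mutant transporters transiently transfected (PolyFect) into tsA201 cells, plated and used about 24 h later. Cells were washed with HBSS containing 20 mM HEPES, 1 mM CaCl2 and 1 mM MgCl2, pH 7.4. Uptake of 30 nM [3H]GABA was run with varied inhibitor concentrations for 3 min at 37 °C, then three ice-cold washes and scintillation counting. IC50 was taken from variable-slope sigmoidal fits. Triplicates, at least three independent experiments.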

[2] = target: Sodium- and chloride-dependent GABA transporter 3 (Homo sapiens, UniProt P48066, L314Q); test: Inhibition of human GAT3 L314Q mutant expresses in tsA201 cells assessed as reduction in [3H]GABA uptake after 3 mins by scintillation counting method; type: cell-based; procedure, shortened: as §1
[3] = target: T1, Sodium- and chloride-dependent GABA transporter 1 (Mus musculus, UniProt P31648); test: Inhibition of mouse GAT1 expressed in hamster BHK cells assessed as reduction in [3H]GABA uptake after 3 mins by scintillation counting method; type: cell-based; settings: read-out: Ki(app)
GABA transporter 2 [4] = target: T2, GABA transporter 2 (Mus musculus, UniProt P31651); test: Inhibition of mouse BGT1 expressed in hamster BHK cells assessed as reduction in [3H]GABA uptake after 3 mins by scintillation counting method; type: cell-based; settings: read-out: Ki(app)
T2 sequence (P31651 whole entry): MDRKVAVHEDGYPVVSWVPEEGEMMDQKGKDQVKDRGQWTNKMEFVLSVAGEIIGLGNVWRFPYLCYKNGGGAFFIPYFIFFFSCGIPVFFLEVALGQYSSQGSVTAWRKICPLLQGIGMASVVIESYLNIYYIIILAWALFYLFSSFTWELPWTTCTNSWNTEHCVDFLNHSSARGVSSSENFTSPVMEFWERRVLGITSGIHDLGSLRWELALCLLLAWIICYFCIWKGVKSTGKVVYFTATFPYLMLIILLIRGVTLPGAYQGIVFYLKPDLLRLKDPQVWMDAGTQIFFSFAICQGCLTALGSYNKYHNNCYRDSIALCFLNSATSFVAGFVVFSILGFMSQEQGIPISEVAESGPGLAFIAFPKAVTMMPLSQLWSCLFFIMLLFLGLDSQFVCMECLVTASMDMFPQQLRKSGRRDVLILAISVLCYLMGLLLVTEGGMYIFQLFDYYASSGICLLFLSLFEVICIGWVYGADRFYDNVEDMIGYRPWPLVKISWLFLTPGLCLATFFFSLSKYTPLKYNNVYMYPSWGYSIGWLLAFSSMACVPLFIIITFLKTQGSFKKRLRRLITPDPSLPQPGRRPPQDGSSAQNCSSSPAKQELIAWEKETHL

GABA transporter 3 [5] = target: T3, GABA transporter 3 (Mus musculus, UniProt P31649); test: Inhibition of mouse GAT2 expressed in hamster BHK cells assessed as reduction in [3H]GABA uptake after 3 mins by scintillation counting method; type: cell-based; settings: read-out: Ki(app)
T3 sequence (P31649 whole entry): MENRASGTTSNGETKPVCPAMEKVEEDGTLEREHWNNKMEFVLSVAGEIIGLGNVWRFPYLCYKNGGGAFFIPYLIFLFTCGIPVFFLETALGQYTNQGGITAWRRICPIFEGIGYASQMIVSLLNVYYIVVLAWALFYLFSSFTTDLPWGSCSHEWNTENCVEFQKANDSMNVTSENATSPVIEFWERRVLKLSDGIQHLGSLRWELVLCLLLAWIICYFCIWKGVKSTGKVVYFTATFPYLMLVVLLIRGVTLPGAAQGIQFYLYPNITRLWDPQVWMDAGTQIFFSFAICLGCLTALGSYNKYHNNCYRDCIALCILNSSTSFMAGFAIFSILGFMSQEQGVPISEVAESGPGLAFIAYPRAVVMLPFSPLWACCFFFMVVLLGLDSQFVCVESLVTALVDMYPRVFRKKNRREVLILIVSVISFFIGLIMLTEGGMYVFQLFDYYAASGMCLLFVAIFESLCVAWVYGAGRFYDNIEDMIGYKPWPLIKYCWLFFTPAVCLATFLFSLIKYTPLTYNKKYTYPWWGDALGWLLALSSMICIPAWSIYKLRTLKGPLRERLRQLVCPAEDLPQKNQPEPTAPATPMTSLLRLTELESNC

[6] = target: T1, Sodium- and chloride-dependent GABA transporter 1; test: Inhibition of mouse GAT1 expressed in HEK293 cells assessed as reduction in [3H]GABA uptake after 3 mins by scintillation counting method; type: cell-based
Procedure, shortened: (§2)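 HEK293 lines stably expressing a single mouse GAT subtype, kept under blasticidin-S (5 µg/mL) selection. Cells were assayed about 24 h after plating with 30 nM [3H]GABA plus varying compound concentrations for 3 min at 37 °C in HBSS buffered with 20 mM HEPES (1 mM CaCl2, 1 mM MgCl2, pH 7.4). Cells were washed ice-cold and radioactivity counted. IC50 came from sigmoidal variable-slope fits.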

GABA transporter 2 [7] = target: T2, GABA transporter 2; test: Inhibition of mouse BGT1 expressed in HEK293 cells assessed as reduction in [3H]GABA uptake after 3 mins by scintillation counting method; type: cell-based; procedure, shortened: as §2
[8] = Solubility of compound in pH 7.4 phosphate buffer after 24 hrs by HPLC-UV method; type: physicochemical
GABA transporter 3 [9] = target: T3, GABA transporter 3; test: Inhibition of mouse GAT2 expressed in HEK293 cells assessed as reduction in [3H]GABA uptake after 3 mins by scintillation counting method; type: cell-based
Procedure, shortened: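 HEK293 cells stably expressing mouse GAT2 were kept under blasticidin-S (5 µg/mL) selection. Ice-cold washes preceded scintillation counting. IC50 came from a variable-slope sigmoidal fit.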

Chain of Sodium- and chloride-dependent GABA transporter 3 (Homo sapiens, UniProt P48066, L314Q) (P48066 whole entry L314Q): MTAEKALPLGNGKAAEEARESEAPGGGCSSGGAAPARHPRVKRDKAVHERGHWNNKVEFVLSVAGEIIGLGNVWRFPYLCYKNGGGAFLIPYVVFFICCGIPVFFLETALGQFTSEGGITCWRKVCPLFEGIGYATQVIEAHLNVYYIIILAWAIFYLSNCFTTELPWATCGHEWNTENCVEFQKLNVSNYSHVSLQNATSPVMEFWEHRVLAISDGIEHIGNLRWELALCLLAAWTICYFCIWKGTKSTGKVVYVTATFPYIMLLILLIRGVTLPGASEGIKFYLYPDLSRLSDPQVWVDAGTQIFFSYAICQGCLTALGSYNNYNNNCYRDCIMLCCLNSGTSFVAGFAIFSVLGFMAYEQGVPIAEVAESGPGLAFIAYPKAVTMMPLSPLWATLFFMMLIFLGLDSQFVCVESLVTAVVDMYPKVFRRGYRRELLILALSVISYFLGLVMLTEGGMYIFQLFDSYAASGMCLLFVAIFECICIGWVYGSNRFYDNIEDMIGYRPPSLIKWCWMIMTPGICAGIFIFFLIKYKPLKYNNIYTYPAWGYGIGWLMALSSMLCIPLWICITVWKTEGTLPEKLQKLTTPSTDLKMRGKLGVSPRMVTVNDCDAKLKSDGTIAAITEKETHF
Chain of Sodium- and chloride-dependent GABA transporter 3 (Homo sapiens, UniProt P48066, S468Y) (P48066 whole entry S468Y): as the sequence (P48066 whole entry L314Q) above, with Q314L, S468Y counted along it

| IC50 [1] | IC50 [2] | Structure (SMILES) | Ki [3] | Ki (GABA transporter 2 [4]) | Ki (GABA transporter 3 [5]) | IC50 [6] | IC50 (GABA transporter 2 [7]; read-out: IC50) | solubility at 24 h [8] | IC50 (GABA transporter 3 [9]) | IC50 (GABA transporter 2 [7]) |
| --- | --- | --- | --- | --- | --- | --- | --- | --- | --- | --- |
| 1 µM | 4 µM | NCCCC(=O)O [GAMMA-AMINOBUTYRIC ACID] |  |  |  |  |  |  |  |  |
|  |  | COc1ccccc1C1(O)CCN(CCCn2c3ccccc3c3ccccc32)CC1 | 19 µM | 1.4 µM | 41 µM |  |  |  |  |  |
|  |  | O=C(NC1CCN(Cc2cccc(C(F)(F)F)c2)CC1)c1ccc(Cl)cc1Cl |  |  |  | > 1000 µM | 51 µM | 3 µg/mL (≈ 6.96 µM) | > 1000 µM |  |
|  |  | COc1cccc(CN2CCC(NC(=O)c3ccc(Cl)nc3Cl)CC2)c1 |  |  |  | > 300 µM | 115 µM | 240 µg/mL (≈ 609 µM) | > 300 µM |  |
|  |  | O=C(NC1CCN(Cc2ccccc2)CC1)c1c(Cl)cc(Cl)cc1Cl |  |  |  | > 1000 µM | 11 µM | 40 µg/mL (≈ 101 µM) | 1700 µM |  |
|  |  | CCOc1cccc(CN2CCC(NC(=O)c3ccc(Cl)nc3Cl)CC2)c1 |  |  |  | > 300 µM | 111 µM | 130 µg/mL (≈ 318 µM) | > 300 µM | 111 µM |
